RGS4 inh: inhibitors of human RGS4 | P49798 | HEK293 M3R/RGS4 inducible, Fluo-4 calcium flux; active compounds read high; triggered by carbachol at its EC20 | B-score at 10 µM | 310,000 compounds, 0.45% hits | AID 463165;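 active = B-score, a plate-corrected calcium signal, over three deviations above library mean, with baseline fluorescence within five deviations of library mean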;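 note: RGS4 expression induced by doxycycline in cells with stable M3 receptor; B-score is computed from the integrated fluorescence ratio over baseline after carbachol; higher B-score means a larger calcium signal and so more RGS4 inhibition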
Target sequence (P49798 whole entry, looked up): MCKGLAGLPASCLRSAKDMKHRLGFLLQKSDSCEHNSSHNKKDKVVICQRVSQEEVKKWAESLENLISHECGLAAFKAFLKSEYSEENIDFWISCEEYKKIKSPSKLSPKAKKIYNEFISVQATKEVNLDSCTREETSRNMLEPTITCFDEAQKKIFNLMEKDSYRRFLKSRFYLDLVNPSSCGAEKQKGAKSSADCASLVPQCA
MrgX1 PAM: human MrgX1 positive allosteric modulation, primary screen | Q96LB2 | 310,000 compounds, 0.63% hits | B-score at 10 µM | MrgX1-HEK293, Fluo-4 calcium flux, FDSS; active compounds read high;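 active = plate-corrected calcium response at least 3 library SD above typical, normal starting fluorescence, not activating the receptor alone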;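 note: compound read alongside a low EC10 to EC30 dose of BAM8-22 agonist; peak minus trough fluorescence over baseline measured at the second addition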
Target sequence (Q96LB2 whole entry, looked up): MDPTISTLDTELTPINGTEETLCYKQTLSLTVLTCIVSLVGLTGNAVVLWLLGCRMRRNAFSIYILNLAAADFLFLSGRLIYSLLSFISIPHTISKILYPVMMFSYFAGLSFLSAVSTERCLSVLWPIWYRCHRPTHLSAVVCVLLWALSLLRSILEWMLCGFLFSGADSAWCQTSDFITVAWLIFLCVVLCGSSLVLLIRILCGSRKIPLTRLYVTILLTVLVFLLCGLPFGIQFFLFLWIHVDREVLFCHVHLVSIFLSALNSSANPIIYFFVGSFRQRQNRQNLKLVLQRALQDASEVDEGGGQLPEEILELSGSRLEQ
MrgX1 agonist: activates human MrgX1 receptor signaling | MrgX1-HEK293 cells, Fluo-4 calcium fluorescence, agonist mode; active compounds read high | B-score at 10 µM | AID 588627 | 310,000 compounds, 0.44% hits;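 active = calcium response B-score plate-corrected fluorescence ratio at least 3 library SD, with starting fluorescence B-score inside 5 SD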
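Test system: HEK293 cells stably expressing human MrgX1 receptor; amount: 15,000 cells per well; doses: compound delivered in addition one of three; times: overnight plating before 1 h dye loading; detection: Fluo-4 NW calcium-flux fluorescence, kinetic read; read-out basis: B-scored fluorescence response ratio; controls: positive and negative controls per plate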
MrgX1 antagonist: antagonists of human MrgX1 receptor. Q96LB2. MRGX1-HEK293 calcium flux, Fluo-4, BAM8-22 antagonism; active compounds read low. B-score at 10 µM. 310,000 compounds, 1.3% hits. AID 588676;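 active = calcium-response B-score plate-corrected more than 3 library SD below zero, starting fluorescence within 5 deviations, no agonist response on first addition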;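 note: peak minus trough fluorescence over baseline after final BAM8-22 challenge near maximal dose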
RGS4 pot: RGS4 potentiation or activation; HEK293 M3R/inducible RGS4, carbachol calcium flux Fluo4; active compounds read low; B-score at 10 µM; 310,000 compounds, 0.92% hits;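 active = B-score of the integrated calcium signal more than 4 SD below the library mean, with starting fluorescence not abnormally high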;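 note: negative B-score means reduced calcium response which marks RGS4 activation or potentiation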
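Assay system: Inducible-RGS4 HEK293 cells carrying M3 receptor | Schedule: Compound preincubation 20 min at room temperature before agonist | Signal: Kinetic calcium fluorescence imaging with Fluo4-AM dye, 2 µM | Read-out basis: B score from integrated fluorescence ratio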
RGS4 act valid: RGS4 activation, validation assay. shares compounds with RGS4 pot. HEK293 M3R/RGS4 inducible, carbachol calcium flux Fluo4. inhibition, % at 10 µM. 1,100 compounds, 89% hits. AID 602282;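 active = inhibition above 3 SD of the buffer control wells, cut at about 41% in these data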;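 note: signal is the integrated peak-minus-minimum Fluo4 fluorescence over baseline ratio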
RGS4 act ctr: counter-screen for RGS4 activators: effect in non-induced cells. inhibition, % at 10 µM. 1,100 compounds, 82% hits. shares compounds with RGS4 pot. HEK293 M3R non-induced RGS4, Fluo4 calcium flux; after carbachol challenge at its EC90;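 active = inhibition exceeding 3 SD of buffer-only control wells, cut at about 26% in these data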;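 note: percent drop in integrated peak-minus-baseline over baseline Fluo4 ratio after carbachol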
Active calls of the source: *; i = inactive; . = no result given; ! = a repeat was not active. An excerpt weighted towards active compounds, which were near 3.5% of everything screened.

SMILES	RGS4 inh	MrgX1 PAM	MrgX1 agonist	MrgX1 antagonist	RGS4 pot	RGS4 act valid	RGS4 act ctr
CCCCNc1c(-c2ccc(OC)c(Sc3ccc(OC)cc3)c2)nc2ccccn12	i	i	i	i	-11*	91*	71*
CCOC(=O)Cn1c(-c2ccccc2)cc(SC)c(C#N)c1=O	i	i	i	i	-9.2*	90*	79*
O=C(OCC(=O)N1CCCC1)c1cc(Cl)ccc1Cl	i	i	i	i	i	.	.
Cc1cnc(NC(=O)C2=C(O)c3ccccc3S(=O)(=O)N2C)s1	i	i	i	i	-9.5*!	0	0
O=C(COc1ccccc1)Nc1cccc(-c2nc3ccccc3[nH]2)c1	i	i	i	i	-8.1*	76*	37*
O=C(O)CSCC(=O)N1N=C2/C(=C/c3ccccc3)CCCC2C1c1ccccc1 (stereo not given)	i	i	i	i	i	.	.
NS(=O)(=O)c1ccc(Nc2c([N+](=O)[O-])cncc2[N+](=O)[O-])cc1	i	i	35*	i	i	.	.
Cc1cccc(N2CCN(C(=O)CSc3nc4ccccc4nc3N3CC(C)OC(C)C3)CC2)c1C (stereo not given)	i	i	i	i	-8.1*	85*	84*
CN1C(=O)/C(=C/c2ccccc2F)Sc2ccc(C(=O)N3CCCC3)cc21	i	i	i	i	i	.	.
Cc1nc2nc(SCC(=O)NCCCN3CCCCCC3)nn2c(C)c1Cc1ccccc1Cl	i	i	i	i	-7.9*	82*	45*
COc1ccc(CCNC(=O)N[C@@H](Cc2ccccc2)C(=O)O)cc1	i	i	i	i	i	.	.
CCOc1ccc(NC(=O)CCC(=O)N/N=C2\CCCc3ccccc32)cc1	i	i	i	i	i	.	.
CCOC(=O)Cc1csc(SCC(=O)NC2CCCC(C)C2C)n1 (stereo not given)	i	i	i	i	i	.	.
Cc1cc2oc(=O)cc(CN3CCCCC3C)c2cc1C(C)C (stereo not given)	i	i	i	i	i	.	.
Cc1nc2c([nH]c3ccccc32)c(=O)n1N	i	i	i	i	i	.	.
CCCCC1(C)OC(=O)C(=Cc2ccc(N(C)C)cc2)C(=O)O1 (stereo not given)	i	i	29*	i	i	.	.
Cc1ccc(-c2nc3ccccn3c2NCc2ccc3c(c2)OCO3)cc1	i	i	i	i	-9.5*	89*	71*
COCCCN(C(=O)CCOc1ccccc1C)c1c(N)n(Cc2ccccc2)c(=O)[nH]c1=O	i	i	i	i	i	.	.
COc1cc(C(=O)Nc2ccc3c(c2)N(C(=O)CCN(C)C)c2ccccc2CC3)cc(OC)c1OC	i	i	i	i	-12*	92*	79*
O=C(/C=C/NCc1cccnc1)c1ccc(Br)cc1	i	i	i	i	i	.	.
CCCc1cc(CN(C)C(=O)CC2C(=O)NCCN2Cc2ccccc2C)[nH]n1 (stereo not given)	i	i	i	i	i	.	.
N#C/C(=C(/O)CSc1nnc(Cc2cccs2)n1C1CCCCC1)c1nc2ccccc2[nH]1	i	i	i	i	i	.	.
CCc1ccc(OCCNC(=O)c2ccccc2SCc2ccccc2)cc1	i	i	i	i	-11*	94*	80*
CCOC(=O)C1CCCN(S(=O)(=O)c2ccc(S(=O)(=O)N3CCCC3)cc2)C1 (stereo not given)	i	i	i	-5.3*	i	.	.
CC[n+]1c(/C=C/N(C)c2ccccc2)oc2ccccc21	i	i	i	i	i	.	.
SMILES	RGS4 inh	MrgX1 PAM	MrgX1 agonist	MrgX1 antagonist	RGS4 pot	RGS4 act valid	RGS4 act ctr
O=C(O)c1ccc(N2CC3CC(C2)c2cccc(=O)n2C3)c(NS(=O)(=O)c2cccc(C(F)(F)F)c2)c1 (stereo not given)	i	i	i	i	i	.	.
O=C(CCn1cccn1)N1CCCC(N2CCN(c3cccc(Cl)c3)CC2)C1 (stereo not given)	i	i	i	i	i	.	.
CC(CN1CCCCC1)OC(=O)c1ccc2c(c1)OCCO2 (stereo not given)	i	i	i	i	-11*	68*	33*
Cc1nc2sc(C)c(C)c2c(=O)o1	i	i	i	i	-8.5*	0	0
COc1ccc(CCNc2nc(N3CCCCC3)nc(N3CCCCC3)n2)cc1OC	i	i	i	i	-8.4*	76*	46*
CC(C)(C)C(=O)C(Cl)C(=O)Nc1ccccc1 (stereo not given)	45*	i	i	i	i	.	.
CCC1(C)Cc2ccccc2-c2[nH][nH]c(=O)c21 (stereo not given)	i	i	i	i	i	.	.
Cc1ccccc1NC(=O)c1cccc(NC(=O)c2ccccc2C(=O)O)c1	i	i	i	i	i	.	.
CCCC(=O)NC1=C(C#N)C2(CCCC2)Cc2ccccc21	i	i	i	i	i	.	.
Cc1ccc(-n2nc3c(=O)n(CC(=O)NCc4ccccn4)nc(C)c3c2C)cc1	i	i	i	i	i	.	.
O=C(NCc1ccncc1)c1ccccc1Nc1ccc(SC(F)F)cc1	i	i	i	i	-8.9*	92*	85*
CCc1nc(C)cn1S(=O)(=O)c1ccc(Br)cc1	i	i	i	i	i	.	.
COCCN(C(=O)Nc1ccccc1OC)c1nc2ccccc2s1	i	i	i	i	-7.7*	92*	91*
CCCc1ncc(C(O)(c2ccccc2)c2ccccc2)n1C	i	i	i	i	-12*	93*	81*
O=C(Cc1ccc(NS(=O)(=O)c2cccc(C(F)(F)F)c2)cc1)NCCN1CCOCC1	i	i	i	i	i	.	.
